How the values were obtained:
TRiC = test: Crosslinking-mass spectrometry; assay type: binding; conditions: DSS crosslinking, trypsin, tandem MS, xQuest
Outline: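 Intact TRiC crosslinked with DSS to full-length actin, tubulin or HIV Gag. Crosslinked samples were trypsin-digested and enriched for crosslinked species before MS. Crosslink sites on CCT subunits were mapped onto the apical-domain structure.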

ApiCCT3 [1] = assay type: binding; conditions: 15N-1H HSQC
ApiCCT3 [2] = test: NMR chemical-shift mapping, 15N-labeled p6 with unlabeled ApiCCT3; assay type: binding; conditions: 15N-1H HSQC, 0, 2.5, 5 and 10-fold excess ApiCCT3
Outline: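 Recombinant p6 was expressed with 15N/13C isotope labeling and purified. Chemical-shift mapping used 300 µM protein samples on an 800 MHz spectrometer with a cryogenic probe.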

intact purified TRiC = test: NMR chemical shift perturbation of 15N p6 with intact purified TRiC; assay type: binding; conditions: Fig. S4D
endogenous TRiC = test: Biotin affinity isolation from HEK293 extracts and TRiC immunoblot; assay type: binding, human; conditions: biotinylated peptide, HEK293 extract, immunoblot against CCT5 and CCT2
CCT3 = conditions: cited from earlier work
[3] = biological target: T1, apical domain of CCT3 (ApiCCT3) (UniProt P49368 210-380); test: SPR
T1 sequence (looked up): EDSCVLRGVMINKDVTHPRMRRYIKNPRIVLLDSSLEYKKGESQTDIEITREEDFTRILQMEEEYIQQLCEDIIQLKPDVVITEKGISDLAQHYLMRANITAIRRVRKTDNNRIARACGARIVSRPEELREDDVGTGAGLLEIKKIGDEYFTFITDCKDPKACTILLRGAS

p6 = test: SPR kinetics of ApiCCT3 alanine mutants on immobilized p6; assay type: binding, HIV; conditions: 31 surface-exposed residues substituted

Which “location of heterotypic TRiC crosslinks” value (TRiC) does the source give for actin here?
The value was “localized to substrate determinants previously implicated in TRiC binding”.

Which results are given for “p6: 54 amino acid long HIV protein p6 (LQSRPEPTAPPEESFRSGVETTTPPQKQEPIDKELYPLTSLRSLFGNDPSSQ)”?
chemical shift perturbation of 15N-ApiCCT3 (ApiCCT3 [1]; 300 µM protein sample, 800 MHz, 0, 5, 10, 20-fold excess p6 (Fig. 2)): concentration-dependent shifts in a specific subset of peaks; number of ApiCCT3 peaks perturbed weakly (ApiCCT3 [1]; > 0.1 p.p.m.): 4 peaks; number of ApiCCT3 peaks strongly perturbed (ApiCCT3 [1]; > 0.2 p.p.m.): 5 peaks; chemical shift perturbation of 15N-p6 by ApiCCT3 (ApiCCT3 [2]): concentration-dependent chemical shift perturbation in a subset of peaks; chemical shift perturbation of 15N p6 by intact TRiC (intact purified TRiC): the same subset of p6 residues was affected upon addition of intact TRiC; binding to endogenous TRiC (endogenous TRiC): bound TRiC; association with CCT3 (CCT3): associate directly with subunit CCT3 of TRiC

B1: HIV protein p6 (natural protein)
chain: LQSRPEPTAPPEESFRSGVETTTPPQKQEPIDKELYPLTSLRSLFGNDPSSQ
For B1, which Kd [3] is on record?
Its Kd is 250 to 500 nM.

B2: Y274A (protein)
chain: MMGHRPVLVLSQNTKRESGRKVQSGNINAAKTIADIIRTCLGPKSMMKMLLDPMGGIVMTNDGNAILREIQVQHPAAKSMIEISRTQDEEVGDGTTSVIILAGEMLSVAEHFLEQQMHPTVVISAYRKALDDMISTLKKISIPVDISDSDMMLNIINSSITTKAISRWSSLACNIALDAVKMVQFEENGRKEIDIKKYARVEKIPGGIIEDSCVLRGVMINKDVTHPRMRRYIKNPRIVLLDSSLEYKKGESQTDIEITREEDFTRILQMEEEAIQQLCEDIIQLKPDVVITEKGISDLAQHYLMRANITAIRRVRKTDNNRIARACGARIVSRPEELREDDVGTGAGLLEIKKIGDEYFTFITDCKDPKACTILLRGASKEILSEVERNLQDAMQVCRNVLLDPQLVPGGGASEMAVAHALTEKSKAMTGVEQWPYRAVAQALEVIPRTLIQNCGASTIRLLTSLRAKHTQENCETWGVNGETGTLVDMKELGIWEPLAVKLQTYKTAVETAVLLLRIDDIVSGHKKKGDDQSRQGGAPDAGQE
With B2 as the molecule, how does the “impact of Ala substitution in ApiCCT3 on p6 binding” value (p6) read?
Its value is “no impact on p6 binding”.

B3: tubulin: full length physiological substrate of TRiC (protein)
chain: MREIIHISTGQCGNQIGAAFWETICGEHGLDFNGTYHGHDDIQKERLNVYFNEASSGKWVPRSINVDLEPGTIDAVRNSAIGNLFRPDNYIFGQSSAGNVWAKGHYTEGAELVDSVMDVIRREAEGCDSLQGFQITHSLGGGTGSGMGTLLISKIREEFPDRMMATFSVLPSPKTSDTVVEPYNATLSVHQLVEHSDETFCIDNEALYDICQRTLKLNQPSYGDLNNLVSSVMSGVTTSLRYPGQLNSDLRKLAVNLVPFPRLHFFMVGYAPLTAIGSQSFRSLTVPELTQQMFDAKNMMAAADPRNGRYLTVAAFFRGKVSVKEVEDEMHKVQSKNSDYFVEWIPNNVQTAVCSVAPQGLDMAATFIANSTSIQELFKRVGDQFSAMFKRKAFLHWYTSEGMDELEFSEAESNMNDLVSEYQQYQEATVEDDEEVDENGDFGAPQNQDEPITENFE
With B3 as the molecule, how does the “crosslinks to TRiC subunits” value (TRiC) read?
Its value is “crosslinked to multiple TRiC subunits through specific regions in the polypeptide”.

And the “location of heterotypic TRiC crosslinks” value (TRiC)?
The value was “localized to substrate determinants previously implicated in TRiC binding”.

Source: publication PMC4298165 (Cell, 2014)
